An excerpt weighted towards active compounds, which were near 1.8% of everything screened.
HTRA1 inh: HTRA1 serine protease inhibitors, primary screen, biochemical, fluorescence polarization, HTS; recombinant HTRA1, FP-rhodamine activity-based probe; Q92743; inhibition, % at 5.96 µM; hit rate 0.5% among 340,000; AID 504803, 2011; in the data active = inhibition above about 36%;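 also: 0% = enzyme with DMSO and 100% = wells lacking enzyme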
ABHD4 inh: ABHD4 inhibitors, primary screen, biochemical, fluorescence polarization, mouse; (Lyso)-N-acylphosphatidylethanolamine lipase (Mus musculus), Q8VD66; purified mABHD4, FP-Rh probe fluorescence polarization; inhibition, % at 8.92 µM; hit rate 0.54% among 370,000; AID 720543, 2013;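 active = inhibition exceeding the mean over every tested compound plus 3 SD, cut at about 30% in these data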;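 also: 0% = plate median of compound wells and 100% = S159A mutant with DMSO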
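assay system = mABHD4 protein | compound dosing = single nominal dose of 8.92 µM, 0.89% DMSO final | read-out basis = percent inhibition of probe binding, normalized to plate controls | schedule = Enzyme–compound pre-incubation 45 min, then probe 60 min, both 25 °C | detection = fluorescence polarization, excitation 525 nm, emission 598 nm, BODIPY TMR filters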
TCR-CD3 inh: inhibitors of human TCR-CD3 interaction, primary screen, biochemical, fluorescence, TAMRA-labeled TCR probe; hit rate 0.37% among 360,000; T-cell receptor (TCR); inhibition, % at 9.4 µM; in the data active = inhibition above about 19%;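 also: recombinant mutant TCR 2C K166C tagged with TAMRA read by polarization; 0% = receptor in buffer alone and 100% = receptor with positive control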
ARNT TACC3 PPI: disruptors of ARNT/TACC3 protein interaction, primary screen, biochemical, AlphaScreen, single concentration | AlphaScreen His-ARNT PAS-B/GST-TACC3 binding, luminescence; TACC3 fragment carries E629A point mutation | Transforming acidic coiled-coil-containing protein 3 (Homo sapiens), Q9Y6A5 | hit rate 0.66% among 390,000 | AID 623870, 2012 | inhibition, % at 9.99 µM;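 active = mean inhibition of replicates at least 50% and at least half of replicates each reaching 50%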;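 also: 0% = complete ARNT plus TACC3 wells and 100% = ARNT alone without TACC3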
SIAE primary: human SIAE inhibitors, primary screen, biochemical, fluorescence polarization, FP-Rh probe, 1536-well HTS; Sialate O-acetylesterase (Homo sapiens), Q9HAT2; SIAE FP-Rh probe binding; inhibition, % at 9.66 µM; hit rate 0.69% among 370,000; AID 1053197, 2014;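 active = inhibition above a cutoff: mean of compounds within the control limits plus 3 SD of those, cut at about 17% in these data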;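 also: 0% = plate median of compound wells and 100% = probe without SIAE protein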
Target sequence (Q9HAT2 whole entry, looked up): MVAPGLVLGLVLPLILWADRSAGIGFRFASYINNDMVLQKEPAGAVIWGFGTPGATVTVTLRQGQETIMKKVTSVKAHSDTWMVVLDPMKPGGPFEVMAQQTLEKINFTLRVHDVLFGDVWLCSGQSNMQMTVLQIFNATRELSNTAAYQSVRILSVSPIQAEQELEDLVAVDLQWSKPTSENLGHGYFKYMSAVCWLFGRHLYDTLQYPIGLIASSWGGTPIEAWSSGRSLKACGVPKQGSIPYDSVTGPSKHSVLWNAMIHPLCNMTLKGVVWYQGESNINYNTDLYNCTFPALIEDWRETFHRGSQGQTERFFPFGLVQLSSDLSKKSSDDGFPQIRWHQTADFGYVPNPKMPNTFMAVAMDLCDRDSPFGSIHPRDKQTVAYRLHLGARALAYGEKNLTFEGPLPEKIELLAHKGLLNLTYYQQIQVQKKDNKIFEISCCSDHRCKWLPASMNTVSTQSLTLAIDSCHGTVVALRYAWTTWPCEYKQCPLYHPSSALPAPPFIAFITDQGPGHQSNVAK
* = called active by the depositor; nt = no result given; + = active, no number; ! = a repeat was not active.

SMILES	HTRA1 inh	ABHD4 inh	TCR-CD3 inh	ARNT TACC3 PPI	SIAE primary
COc1ccc(CCNc2nc(-c3ccccn3)cs2)cc1OC	13	4	-2	65*	4
Cc1ccc(S(=O)(=O)Nc2ccc3c(c2)C(=O)N([C@@H](C)CO)C[C@H](C)[C@H](CN(C)C(=O)Nc2cccc4ccccc24)O3)cc1	nt	nt	nt	-1	nt
CC(=O)O[C@]1(C(C)=O)CCC2C3C=C(C)C4=CC(=O)CC[C@]4(C)C3CC[C@@]21C (stereo partly specified)	-1	4	2	7	2
CC(C)NC(=O)N(C)C[C@@H]1Oc2ccc(NC(=O)Nc3ccc(C(F)(F)F)cc3)cc2CC(=O)N([C@@H](C)CO)C[C@H]1C	nt	nt	nt	46*	nt
CCC(=O)Nc1cccc(C2=NOC3(C2)C[C@@H](C(N)=O)N(C(=O)COc2ccc(Cl)cc2)C3)c1 (stereo partly specified)	-12	-4	1	3	-6
Cc1cccc2c1-c1sc(C(=O)Nc3ccccc3N3CCN(C)CC3)cc1CO2	-53	5	6	45*	3
Cc1ccc(Nc2nc(-c3c(C)nc4ncccn34)cs2)cc1	6	19	-2	27	4
COC(=O)C(NC(=O)c1ccccc1)=C1C=C(C)OC(C)=C1	3	0	-5	-19	18*
CC(C)COc1ccc(C(=O)OCCN2CCCCC2)cc1	-2	5	2	+	-1
CN(C)CCCNC(=O)C[C@H]1CC[C@H](NS(=O)(=O)c2ccccc2)[C@H](CO)O1	nt	nt	nt	-2	nt
C[C@@H]1CCCCO[C@H](CN(C)C)[C@H](C)CN([C@H](C)CO)C(=O)c2cc(NC(=O)c3ccccc3)ccc2O1	nt	nt	nt	6	nt
CCS(=O)(=O)Nc1ccc2c(c1)C(=O)N(C)C[C@H](OC)[C@H](C)CN(CCC(F)(F)F)[C@@H](C)CO2	nt	nt	nt	-3	nt
CN(C(=O)c1ccc(S(=O)(=O)N2CCCC2)cc1)C1CCCCC1	3	3	-2	-11	-4
O=C(C[C@@H]1CC[C@@H](NC(=O)Nc2ccc3c(c2)OCO3)[C@H](CO)O1)NCc1ccc(F)cc1	nt	nt	nt	-9	nt
C[C@H]1CN([C@@H](C)CO)C(=O)c2cc(-c3ccncc3)cnc2O[C@H]1CN(C)Cc1ccc(F)cc1	nt	nt	nt	44*	nt
Cc1c(N/N=C(\C#N)C(=O)c2ccccc2)c(=O)n(-c2ccccc2)n1C	13	11	3	67*	5
COC1=CC(=O)C(C2CC(=O)c3c(O)cc(O)cc3O2)=CC1=O (stereo unspecified)	18	49*	3	11	11
COC1=C(Nc2ccc(C)cc2)C(=O)c2ccccc2C1=O	11	1	-1	51*	15
CO[C@H]1CN(C)C(=O)c2ccc(NC(=O)C3CCCC3)cc2OC[C@@H](C)N(CCC(F)(F)F)C[C@H]1C	nt	nt	nt	0	nt
COc1ccc(S(=O)(=O)N[C@@H]2CC[C@H](CC(=O)NCc3ccccc3F)O[C@@H]2CO)cc1	nt	nt	nt	4	nt
COc1cc([N+](=O)[O-])cc(/C=N/NC(=O)c2ccc(C)nc2)c1O	11	16	18	65*	-2
c1n[nH]c(NC2=NCCC2)n1	9	-1	-1	61*	-4
CN(CC(=O)Nc1ccc(F)cc1)C(=O)CSc1nc2ncc(Cl)cc2[nH]1	10	1	2	-22	8
C=CCN1C(=O)/C(=C2/Sc3ccccc3N2CCCS(=O)(=O)O)SC1=S	17	36*	2	4	3
CN(C)c1ccc(N=c2sc3ccccc3n2C)cc1	17	10	4	72*	-2
C[C@@H]1CN([C@@H](C)CO)C(=O)Cc2cc(NC(=O)c3ccncc3)ccc2O[C@H]1CN(C)Cc1ccc(Cl)c(Cl)c1	nt	nt	nt	48*	nt
O=C(C[C@@H]1C[C@H]2c3cc(NC(=O)Nc4ccccc4F)ccc3O[C@H]2[C@@H](CO)O1)NCC1CC1	nt	nt	nt	11	nt
Cc1ccccc1C(=O)/C(C#N)=N/Nc1c(C)n(C)n(-c2ccccc2)c1=O	0	3	-1	57*	6
C[C@@H]1CN([C@H](C)CO)C(=O)c2cccc(NC(=O)C3CCOCC3)c2O[C@@H]1CN(C)S(=O)(=O)c1ccccc1	nt	nt	nt	-2	nt
NNC(=O)c1ccc(Cn2cc(Br)cn2)o1	-15	-8	0	5	0
